From ChEMBL document CHEMBL4622928, “Discovery of 5-(4-methylpiperazin-1-yl)-2-nitroaniline derivatives as a new class of SIRT6 inhibitors” (Bioorg Med Chem Lett, 2020)

Experiments:
Histone deacetylase 7 = target: T1, Histone deacetylase 7 (Homo sapiens, UniProt Q8WUI4); experiment: Inhibition of HDAC7 (unknown origin)
T1 sequence (Q8WUI4 whole entry): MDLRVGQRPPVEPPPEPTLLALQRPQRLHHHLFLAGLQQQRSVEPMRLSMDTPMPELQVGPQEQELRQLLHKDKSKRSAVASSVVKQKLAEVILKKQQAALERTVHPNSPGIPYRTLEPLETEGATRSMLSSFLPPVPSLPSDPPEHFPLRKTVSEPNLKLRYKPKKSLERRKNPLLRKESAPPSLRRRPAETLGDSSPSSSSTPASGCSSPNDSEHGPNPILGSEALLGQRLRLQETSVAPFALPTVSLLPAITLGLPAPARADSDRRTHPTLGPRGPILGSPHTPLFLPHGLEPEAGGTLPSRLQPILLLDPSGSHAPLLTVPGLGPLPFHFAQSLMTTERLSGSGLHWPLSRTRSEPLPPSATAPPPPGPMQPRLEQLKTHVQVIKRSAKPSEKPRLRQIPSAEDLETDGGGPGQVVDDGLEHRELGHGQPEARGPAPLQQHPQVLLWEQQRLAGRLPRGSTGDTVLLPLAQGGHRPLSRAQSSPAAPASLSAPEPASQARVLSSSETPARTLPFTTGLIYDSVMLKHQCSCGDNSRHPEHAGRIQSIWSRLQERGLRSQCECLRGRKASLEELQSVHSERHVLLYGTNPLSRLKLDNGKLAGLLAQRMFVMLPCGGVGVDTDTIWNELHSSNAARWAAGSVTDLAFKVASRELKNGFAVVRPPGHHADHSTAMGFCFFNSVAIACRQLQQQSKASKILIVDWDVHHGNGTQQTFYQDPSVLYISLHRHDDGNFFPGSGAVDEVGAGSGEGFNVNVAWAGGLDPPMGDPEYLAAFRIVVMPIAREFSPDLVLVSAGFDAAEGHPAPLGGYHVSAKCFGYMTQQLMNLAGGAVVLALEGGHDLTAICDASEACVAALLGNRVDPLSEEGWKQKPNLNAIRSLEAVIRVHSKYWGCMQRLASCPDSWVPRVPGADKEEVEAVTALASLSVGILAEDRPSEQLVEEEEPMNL
In short: (§1)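 Each deacetylase was run in a Fluor de Lys (FDL) fluorogenic deacetylation assay as a selectivity screen, with compound tested at concentrations up to 200 μM. IC50 was estimated from the dose-response.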

[1] = target: T2, NAD-dependent protein deacylase sirtuin-6 (Homo sapiens, UniProt Q8N6T7); experiment: Inhibition of SIRT6 (unknown origin) using Ac-RYQK(Ac)-AMC as substrate by Fluor de Lys assay
T2 sequence (Q8N6T7 whole entry): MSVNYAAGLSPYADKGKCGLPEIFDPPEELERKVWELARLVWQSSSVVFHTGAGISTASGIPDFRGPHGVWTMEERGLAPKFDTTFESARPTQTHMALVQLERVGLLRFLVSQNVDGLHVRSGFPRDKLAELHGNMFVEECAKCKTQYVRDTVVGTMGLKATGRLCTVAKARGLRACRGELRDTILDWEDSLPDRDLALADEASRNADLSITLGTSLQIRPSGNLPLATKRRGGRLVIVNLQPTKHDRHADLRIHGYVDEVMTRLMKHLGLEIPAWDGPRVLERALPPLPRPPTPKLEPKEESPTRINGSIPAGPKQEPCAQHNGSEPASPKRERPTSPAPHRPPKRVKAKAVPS

[2] = Toxicity in mouse model of type-2 diabetes mellitus assessed as effect on body weight at 7.5 to 30 mg/kg, ip; type: organism-based; conditions: in vivo
In short: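 High-fat-diet-fed mice served as the type 2 diabetes model. Compound was given by intraperitoneal injection, and blood glucose and body weight were followed over time.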

[3] = target: T3, NAD-dependent protein deacetylase sirtuin-1 (Homo sapiens, UniProt Q96EB6); experiment: Inhibition of SIRT1 (unknown origin); in short: as §1
T3 sequence (Q96EB6 whole entry): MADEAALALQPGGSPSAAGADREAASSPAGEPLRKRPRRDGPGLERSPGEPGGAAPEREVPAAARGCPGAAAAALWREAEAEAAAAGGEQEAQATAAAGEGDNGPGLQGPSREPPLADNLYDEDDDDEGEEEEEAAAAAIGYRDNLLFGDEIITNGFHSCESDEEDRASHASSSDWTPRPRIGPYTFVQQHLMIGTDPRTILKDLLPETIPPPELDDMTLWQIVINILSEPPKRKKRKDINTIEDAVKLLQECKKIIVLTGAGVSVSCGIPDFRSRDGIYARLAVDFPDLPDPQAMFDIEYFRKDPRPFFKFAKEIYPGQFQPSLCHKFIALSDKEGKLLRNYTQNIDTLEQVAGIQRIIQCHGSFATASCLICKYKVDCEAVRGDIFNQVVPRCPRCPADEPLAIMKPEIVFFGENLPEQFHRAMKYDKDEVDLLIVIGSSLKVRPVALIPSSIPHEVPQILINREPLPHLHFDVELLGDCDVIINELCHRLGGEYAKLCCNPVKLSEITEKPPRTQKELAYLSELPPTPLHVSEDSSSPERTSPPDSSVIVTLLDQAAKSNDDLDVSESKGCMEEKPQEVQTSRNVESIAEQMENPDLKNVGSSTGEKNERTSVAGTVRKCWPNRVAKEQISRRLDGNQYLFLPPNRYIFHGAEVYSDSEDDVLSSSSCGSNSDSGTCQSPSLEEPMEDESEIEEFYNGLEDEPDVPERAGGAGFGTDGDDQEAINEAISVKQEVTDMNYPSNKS

[4] = target: T2, NAD-dependent protein deacylase sirtuin-6; experiment: Inhibition of SIRT6 in human BxPC3 cells assessed as increase in […] expression measured after 48 hrs by Western blot analysis; type: cell-based; conditions: BXPC-3
In short: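 BxPC-3 cells were exposed to 0.78, 1.56, 3.13, 6.25, 12.5 and 25 μM compound for 48 h. Histone H3K9ac and H3K18ac levels were then assessed by western blot, with β-actin as the loading control. Acetylation increase is read as cellular SIRT6 deacetylase inhibition.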

SMILES: CN1CCN(c2ccc([N+](=O)[O-])c(N)c2)CC1
- IC50 (Histone deacetylase 7): > 200 µM
- IC50 [1]: 4.93 µM
- Activity [2]: Non-Toxic
- IC50 [3]: > 200 µM
- inhibition [4]: Dose-dependent effect
